≈ marks a conversion by molar mass, not a printed value. Calls of active or inactive are those of the source. The calls are words filed in the database; no cut-off is given here.
Legend:
Leishmania amazonensis [1] = experiment: Antileishmanial activity against promastigotes of Leishmania amazonensis IFLA/BR/67/PH8 after 72 hrs by Neubauer haemocytometer counting; conditions: IFLA/BR/67/PH8, 72 h
[2] = Selectivity index, ratio of HC50 for human RBC to IC50 for axenic amastigotes of Leishmania amazonensis IFLA/BR/67/PH8
In short: (§1)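 Promastigote values came from haemocytometer counts after 72 h at 25°C. Axenic amastigote values came from MTT readings after 24 h at 32°C, using amastigotes differentiated at pH 4.6. All 50% values were obtained by probit regression.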

[3] = Selectivity index, ratio of HC50 for human RBC to IC50 for promastigotes of Leishmania amazonensis IFLA/BR/67/PH8
In short: as §1

Leishmania amazonensis [4] = experiment: Antileishmanial activity against axenic amastigotes of Leishmania amazonensis IFLA/BR/67/PH8 after 24 hrs by MTT assay; conditions: IFLA/BR/67/PH8, 24 h
[5] = Toxicity in human RBC assessed as induction of hemolytic activity after 1 hr by spectrometer analysis; format: cell-based, Erythrocyte; conditions: red blood cells (RBC)
In short: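 A 5% suspension of human erythrocytes in PBS was mixed 4:1 with serial compound dilutions and incubated 1 h at 37°C. The reaction was stopped with PBS (pH 7.2) and spun 10 min at 1000 x g, and supernatant absorbance was read at 540 nm. Haemolysis was expressed relative to a drug-free blank and to water-induced total lysis. HC50 was obtained by probit regression.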

[6] = Selectivity index, ratio of CC50 for Swiss mouse peritoneal macrophages to EC50 for axenic amastigotes of Leishmania amazonensis IFLA/BR/67/PH8
In short: as §1

[7] = Selectivity index, ratio of CC50 for Swiss mouse peritoneal macrophages to IC50 for promastigotes of Leishmania amazonensis IFLA/BR/67/PH8; format: functional
In short: as §1

[8] = Cytotoxicity against Swiss mouse peritoneal macrophages after 24 hrs by MTT assay; format: cell-based, Peritoneal macrophage cell
In short: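 Macrophages were collected from Swiss mice 5 days after thioglycollate (3%) elicitation. About 1 x 10^6 cells per well were incubated in RPMI 1640 with 10% heat-inactivated FBS and compound for 24 h at 37°C, 5% CO₂. MTT was added for 4 h, followed by 10% SDS, and absorbance was read at 540 nm. CC50 was obtained by probit regression.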

[9] = system: Peritoneal macrophage cell; experiment: Immunomodulatory activity in Swiss mouse peritoneal macrophages infected with promastigotes form of Leishmania amazonensis IFLA/BR/67/PH8 assessed as increase of TNFalpha production at 6.25 to 25 uM after 72 hrs by sandwich ELISA; format: functional, cell-based
In short: (§2)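 Supernatants came from infected macrophages treated for 72 h at 37°C, 5% CO₂. TNF-α, IL-12 and IL-10 were measured by sandwich ELISA at 450 nm against murine recombinant cytokine standards. NO was estimated as nitrite by the Griess reaction at 540 nm against a sodium nitrite standard. LPS (10 mg/L) served as positive control. Three experiments were run in triplicate.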

Leishmania amazonensis [10] = experiment: Antileishmanial activity against promastigotes of Leishmania amazonensis IFLA/BR/67/PH8 assessed as induction of early apoptosis using Annexin-V staining at 4 times IC50 after 4 hrs by flow cytometry (reference value: 8.3%); format: functional
Leishmania amazonensis [11] = experiment: Antileishmanial activity against promastigotes of Leishmania amazonensis IFLA/BR/67/PH8 assessed as viable cells using Annexin-V staining at IC50 after 4 hrs by flow cytometry (reference value: 77%); format: functional
Leishmania amazonensis [12] = experiment: Antileishmanial activity against promastigotes of Leishmania amazonensis IFLA/BR/67/PH8 assessed as induction of necrosis using Annexin-V-FITC/PI staining at 4 times IC50 after 4 hrs by flow cytometry (reference value: 2.6%); format: functional
Leishmania amazonensis [13] = experiment: Antileishmanial activity against promastigotes of Leishmania amazonensis IFLA/BR/67/PH8 assessed as induction of late apoptosis using Annexin-V/PI staining at 4 times IC50 after 4 hrs by flow cytometry (reference value: 12.05%); format: functional
Leishmania amazonensis [14] = experiment: Antileishmanial activity against promastigotes of Leishmania amazonensis IFLA/BR/67/PH8 assessed as viable cells using Annexin-V staining at 4 times IC50 after 4 hrs by flow cytometry (reference value: 77%); format: functional
Leishmania amazonensis [15] = experiment: Antileishmanial activity against promastigotes of Leishmania amazonensis IFLA/BR/67/PH8 assessed as induction of early apoptosis using Annexin-V staining at 2 times IC50 after 4 hrs by flow cytometry (reference value: 8.3%); format: functional
Leishmania amazonensis [16] = experiment: Antileishmanial activity against axenic amastigotes of Leishmania amazonensis IFLA/BR/67/PH8 infected in Swiss mouse peritoneal macrophages assessed as reduction of survival rate after 24 hrs by light microscopy analysis; format: functional, organism-based
In short: (§3)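 Peritoneal macrophages were plated on glass coverslips at 1 x 10^6 cells/mL in supplemented RPMI 1640 and allowed to adhere for 2 h at 34°C, 5% CO₂. They were infected for 3 h with stationary-phase promastigotes at 10 parasites per macrophage, washed with PBS, then exposed to compound for 24 or 72 h. Coverslips were fixed and Panoptic-stained, and 300 macrophages per coverslip were counted by light microscopy. EC50 was derived by probit regression.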

[17] = system: Peritoneal macrophage cell; experiment: Immunomodulatory activity in Swiss mouse peritoneal macrophages infected with promastigotes form of Leishmania amazonensis IFLA/BR/67/PH8 assessed as increase of IL-12 production at 6.25 to 25 uM after 72 hrs by sandwich ELISA; format: functional, cell-based
In short: as §2

Leishmania amazonensis [18] = experiment: Antileishmanial activity against promastigotes of Leishmania amazonensis IFLA/BR/67/PH8 assessed as induction of late apoptosis using Annexin-V/PI staining at 2 times IC50 after 4 hrs by flow cytometry (reference value: 12.05%); format: functional
Leishmania amazonensis [19] = experiment: Antileishmanial activity against promastigotes of Leishmania amazonensis IFLA/BR/67/PH8 assessed as induction of necrosis using Annexin-V-FITC/PI staining at IC50 after 4 hrs by flow cytometry (reference value: 2.6%); format: functional
Leishmania amazonensis [20] = experiment: Antileishmanial activity against promastigotes of Leishmania amazonensis IFLA/BR/67/PH8 assessed as induction of late apoptosis using Annexin-V/PI staining at IC50 after 4 hrs by flow cytometry (reference value: 12.05%); format: functional
Leishmania amazonensis [21] = experiment: Antileishmanial activity against axenic amastigotes of Leishmania amazonensis IFLA/BR/67/PH8 infected in Swiss mouse peritoneal macrophages assessed as reduction of survival rate after 72 hrs by light microscopy analysis; format: functional, organism-based
In short: as §3

Leishmania amazonensis [22] = experiment: Antileishmanial activity against promastigotes of Leishmania amazonensis IFLA/BR/67/PH8 assessed as induction of necrosis using Annexin-V-FITC/PI staining at 2 times IC50 after 4 hrs by flow cytometry (reference value: 2.6%); format: functional
[23] = system: Peritoneal macrophage cell; experiment: Immunomodulatory activity in Swiss mouse peritoneal macrophages infected with promastigotes form of Leishmania amazonensis IFLA/BR/67/PH8 assessed as increase of IL-10 production at 6.25 to 25 uM after 72 hrs by sandwich ELISA; format: functional, cell-based
In short: as §2

Leishmania amazonensis [24] = experiment: Antileishmanial activity against promastigotes of Leishmania amazonensis IFLA/BR/67/PH8 assessed as induction of DNA fragmentation at 1 to 4 times IC50 after 24 hrs by agarose gel electrophoresis; format: functional, organism-based
In short: (§4)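 Genomic DNA was extracted with phenol/chloroform and run on agarose with GelRed (1:500) for 1 h at […]. Fragmentation was viewed under UV as a qualitative read-out.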

Leishmania amazonensis [25] = experiment: Antileishmanial activity against promastigotes of Leishmania amazonensis IFLA/BR/67/PH8 assessed as induction of early apoptosis using Annexin-V staining at IC50 after 4 hrs by flow cytometry (reference value: 8.3%); format: functional
Leishmania amazonensis [26] = experiment: Antileishmanial activity against promastigotes of Leishmania amazonensis IFLA/BR/67/PH8 assessed as viable cells using Annexin-V staining at 2 times IC50 after 4 hrs by flow cytometry (reference value: 77%); format: functional
[27] = system: Peritoneal macrophage cell; experiment: Immunomodulatory activity in Swiss mouse peritoneal macrophages infected with promastigotes form of Leishmania amazonensis IFLA/BR/67/PH8 assessed as increase of nitric oxide production at 6.25 to 25 uM after 72 hrs by Griess assay; format: functional, cell-based
In short: as §2

Leishmania amazonensis [28] = experiment: Antileishmanial activity against promastigotes of Leishmania amazonensis IFLA/BR/67/PH8 assessed as induction of DNA fragmentation at IC50 after 24 hrs by agarose gel electrophoresis; format: functional, organism-based
In short: as §4

Leishmania amazonensis [29] = experiment: Antileishmanial activity against axenic amastigotes of Leishmania amazonensis IFLA/BR/67/PH8 infected in Swiss mouse peritoneal macrophages assessed as reduction of survival rate at 300 mg/L after 72 hrs by light microscopy analysis; format: functional, organism-based
In short: as §3

Leishmania amazonensis [30] = experiment: Antileishmanial activity against axenic amastigotes of Leishmania amazonensis IFLA/BR/67/PH8 infected in Swiss mouse peritoneal macrophages assessed as reduction of survival rate at 50 to 300 mg/L after 24 hrs by light microscopy analysis; format: functional, organism-based
In short: as §3

Compound	IC50 (Leishmania amazonensis [1])	Selectivity Index [2]	Selectivity Index [3]	EC50 (Leishmania amazonensis [4])	HC50 at 1 h [5]	Ratio CC50/EC50 [6]	Ratio CC50/IC50 [7]	CC50 at 24 h [8]	other results
COc1ccc(Br)c(/C=N/c2sc3c(c2C#N)CCCC3)c1	88 µM	> 4.78	> 9.1	167 µM	> 800 µM	1.26	2.4	211 µM	
N#Cc1c(/N=C/c2cc3cc(Br)ccc3[nH]2)sc2c1CCCCC2	3.65 µM	> 39.8	> 219	20.1 µM	> 800 µM	1.59	8.77	32 µM	Activity [9]: Active; Activity (Leishmania amazonensis [10]): 4.3%; Activity (Leishmania amazonensis [11]): 79.9%; Activity (Leishmania amazonensis [12]): 53.2%; Activity (Leishmania amazonensis [13]): 27.1%; Activity (Leishmania amazonensis [14]): 15.3%; Activity (Leishmania amazonensis [15]): 5.6%; Activity (Leishmania amazonensis [16]): Dose-dependent effect; Activity [17]: Active; Activity (Leishmania amazonensis [18]): 27.3%; Activity (Leishmania amazonensis [19]): 6.1%; Activity (Leishmania amazonensis [20]): 9.06%; Activity (Leishmania amazonensis [21]): Dose-dependent effect; Activity (Leishmania amazonensis [22]): 22.7%; Activity [23]: inactive; Activity (Leishmania amazonensis [24]): Active; Activity (Leishmania amazonensis [25]): 4.8%; Activity (Leishmania amazonensis [26]): 44.3%
N#Cc1c(/N=C/c2cccs2)sc2c1CCCCC2	189 µM	> 4.16	> 4.22	192 µM	> 800 µM	3.75	3.81	722 µM	
N#Cc1c(/N=C/c2cc3ccccc3[nH]2)sc2c1CCCCC2	7.37 µM	45.5	97.9	15.8 µM	721 µM	3.1	6.65	49.1 µM	Activity [9]: inactive; Activity (Leishmania amazonensis [10]): 4.06%; Activity (Leishmania amazonensis [11]): 72.2%; Activity (Leishmania amazonensis [12]): 54.9%; Activity (Leishmania amazonensis [13]): 25.2%; Activity (Leishmania amazonensis [14]): 15.7%; Activity (Leishmania amazonensis [15]): 3.5%; Activity (Leishmania amazonensis [16]): Dose-dependent effect; Activity [17]: inactive; Activity (Leishmania amazonensis [18]): 15.6%; Activity (Leishmania amazonensis [19]): 12.1%; Activity (Leishmania amazonensis [20]): 11.6%; Activity (Leishmania amazonensis [21]): Dose-dependent effect; Activity (Leishmania amazonensis [22]): 31.6%; Activity [23]: inactive; Activity (Leishmania amazonensis [24]): Active; Activity (Leishmania amazonensis [25]): 4.07%; Activity [27]: inactive; Activity (Leishmania amazonensis [26]): 19%
C[C@@H]1[C@H](O)[C@@H](C)/C=C/C=C/C=C/C=C/C=C/C=C/C=C/[C@H](O[C@@H]2O[C@H](C)[C@@H](O)[C@H](N)[C@@H]2O)C[C@@H]2O[C@](O)(C[C@@H](O)C[C@@H](O)[C@H](O)CC[C@@H](O)C[C@@H](O)CC(=O)O[C@H]1C)C[C@H](O)[C@H]2C(=O)O [AMPHOTERICIN B]	0.17 µM	50.4	68.2	0.23 µM	11.6 µM	0.78	1.05	0.18 µM	Activity (Leishmania amazonensis [10]): 10.3%; Activity (Leishmania amazonensis [11]): 67.2%; Activity (Leishmania amazonensis [12]): 8.6%; Activity (Leishmania amazonensis [13]): 42.2%; Activity (Leishmania amazonensis [14]): 38.8%; Activity (Leishmania amazonensis [15]): 10.4%; Activity (Leishmania amazonensis [28]): Active; Activity (Leishmania amazonensis [18]): 38.8%; Activity (Leishmania amazonensis [19]): 2.8%; Activity (Leishmania amazonensis [20]): 23.8%; EC50 (Leishmania amazonensis [21]; IFLA/BR/67/PH8, 72 h): 169 µg/mL (≈ 183 µM); Activity (Leishmania amazonensis [22]): 5.2%; Activity (Leishmania amazonensis [25]): 6%; Activity (Leishmania amazonensis [26]): 45.5%
N#Cc1c(/N=C/c2ccc3ncccc3c2)sc2c1CCCCC2	165 µM	5.41	4.35	132 µM	716 µM	3.31	2.66	438 µM	
N#Cc1c(/N=C/c2ccccc2)sc2c1CCCC2	61.5 µM	5.4	11.1	124 µM	682 µM	1.13	2.29	141 µM	
N#Cc1c(/N=C/c2cccs2)sc2c1CCC2	139 µM	> 3.79	> 5.73	211 µM	> 800 µM	2.56	3.87	540 µM	
Meglumine antimoniate		0.42	0.016			1.01	0.04		Activity (Leishmania amazonensis [29]): Active; Activity (Leishmania amazonensis [30]): inactive
N#Cc1c(/N=C/c2ccc([N+](=O)[O-])cc2)sc2c1CCCC2	187 µM	> 3.76	> 4.27	213 µM	> 800 µM	1.07	1.22	229 µM	
N#Cc1c(/N=C/c2ccc3ncccc3c2)sc2c1CCC2	49.1 µM	6	12.7	103 µM	625 µM	1.9	3.99	196 µM	

Source: ChEMBL document CHEMBL3745600, “2-Amino-thiophene derivatives present antileishmanial activity mediated by apoptosis and immunomodulation in vitro” (Eur J Med Chem, 2015)
